Screening data (PubChem BioAssay)
Hits are enriched below; roughly 9.6% of the tested compounds scored in any of these assays.
HCT116 bCat-KO: beta-catenin-lacking colon tumor cell growth suppression | HCT116 beta-catenin knockout viability, CellTiter-Glo, 60 h; active compounds read low | viability, % at 10 µM | hit rate 1.5% among 140,000;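 active = viability at or under a set limit, the compound median less 4 SD, cut at about 6% in these data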;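 also: 0% = Hyamine 1622 control at 20 µM and 100% = untreated cell control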
TNAP act hiacc: activators of human TNAP at high phosphate acceptor concentration; P05186; purified TNAP, CDP-star luminescence, 1 M DEA, 30 min; active compounds read high; 0 = EDTA background, 1 = DMSO-only activity; activation factor at 20 µM; 200,000 tested, under 10 active;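 active = activation factor at least 2 at 20 µM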
Target sequence (P05186 whole entry, looked up): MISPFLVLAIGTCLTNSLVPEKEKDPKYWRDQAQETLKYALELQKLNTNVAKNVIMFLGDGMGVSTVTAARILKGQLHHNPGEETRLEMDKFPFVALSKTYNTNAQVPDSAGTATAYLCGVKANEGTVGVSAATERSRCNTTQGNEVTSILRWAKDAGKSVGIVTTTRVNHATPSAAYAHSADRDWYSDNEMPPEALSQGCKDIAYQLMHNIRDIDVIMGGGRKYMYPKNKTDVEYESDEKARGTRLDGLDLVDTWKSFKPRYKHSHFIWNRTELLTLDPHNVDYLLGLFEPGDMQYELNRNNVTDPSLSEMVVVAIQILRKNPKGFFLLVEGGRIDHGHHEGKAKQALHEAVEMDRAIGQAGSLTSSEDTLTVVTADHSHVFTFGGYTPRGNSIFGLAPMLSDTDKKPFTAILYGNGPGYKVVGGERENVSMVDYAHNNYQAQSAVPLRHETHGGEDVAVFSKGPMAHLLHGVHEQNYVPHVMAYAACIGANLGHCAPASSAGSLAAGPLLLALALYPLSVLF
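system = human TNAP | amount = enzyme diluted 1/800 final | reagent = 100 µM CDP-star substrate | signal = luminescent substrate turnover signal | dosing = one dose, 20 µM | benchmarks = EDTA negative control, DMSO positive control | measure = activation factor | timing = 30 min reaction, room temperature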
PTEN del growth: suppresses growth of cells with PTEN deletion | AID 827 | viability, % at 10 µM | hit rate 1.2% among 140,000 | HCT116 PTEN-null viability, CellTiter-Glo, 60 h; active compounds read low;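 active = viability at or below a set limit, 4 SD under the median of all tested compounds, cut at about 3.7% in these data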;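 also: PTEN knockout HCT116 line with beta catenin targeted HCT116 as companion control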
TNAP inh noacc: TNAP (human) inhibition, acceptor-free conditions | hit rate 0.26% among 200,000 | inhibition, % at 20 µM | AID 1012 | P05186 | purified TNAP, CDP-star luminescence, 30 min;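 active = tissue-nonspecific alkaline phosphatase inhibition above about 50% at 20 µM in the single-dose screen, limit read from the data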;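 also: 0% = DMSO negative control and 100% = EDTA positive control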
TNAP inh hi DEA: TNAP (human) inhibition, high acceptor; purified TNAP, CDP-star luminescence, 1 M DEA; inhibition, % at 20 µM; P05186; hit rate 0.03% among 200,000;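 active = over 50% inhibition of tissue-nonspecific alkaline phosphatase at 20 µM in the single-dose screen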;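 also: plate controls were DMSO wells for no effect and EDTA-quenched wells as full inhibition for full effect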
Lmaj promast: reduces viability of Leishmania major promastigotes; resazurin fluorescence viability; inhibition, % at 10 µM; hit rate 9% among 200,000; AID 1063; in the data active = inhibition above about 50%;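 also: promastigotes grown with compound for 44 hours at 28 °C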
Starred values were filed as active, the others as inactive; · = no result given.

SMILES	HCT116 bCat-KO	TNAP act hiacc	PTEN del growth	TNAP inh noacc	TNAP inh hi DEA	Lmaj promast
Cc1cccn2c(=O)c(/C=N/O)c(N3CCOCC3)nc12	·	1	·	-7	-5	-6
COc1ccc(Nc2nc(-c3cccs3)nc3ccccc23)c(OC)c1	86	1	78	-10	-3	41
Cc1ccc(NC(=O)CC2S/C(=N/N=C/c3c[nH]c4ccccc34)NC2=O)cc1 (stereo unspecified)	89	1.1	104	-2	-6	5
Cc1ccc(C2(CC(=O)Nc3nccs3)CCOC(C(C)C)C2)cc1 (stereo unspecified)	71	1	65	-23	-1	40
CCOc1ccc(N(CC(=O)Nc2cccnc2)S(C)(=O)=O)cc1	·	1	·	-4	-4	2
Cc1nc(SCC(=O)NCc2ccco2)c2c(=O)n(C)c(=O)n(CC(C)C)c2n1	·	1.1	·	-15	-6	-8
O=C(N/N=C/c1cc2c(cc1Br)OCO2)c1cccnc1	·	1	·	-7	-2	2
Cc1nn(-c2ccccc2)c2c1C(c1ccc(O)c(O)c1)N1C(=N2)C(Nc2ccccc2)=Nc2ccccc21 (stereo unspecified)	1.1*	0.9	1.2*	1	7	90*
CCn1c(SCc2ccccc2)nnc1-c1cccnc1	·	1	·	-1	2	0
CCN(CC)S(=O)(=O)c1ccc(/C=C/C(=O)Nc2ccc(F)cc2F)cc1	14	1	20	-11	-4	56*
NCCCC[C@H](N)c1nnc([C@H](CCC(=O)O)NC(=O)C2CCNCC2)o1	·	1.1	·	-11	-9	-6
O=c1c2c([nH]c3ccccc13)CCCCCC2	87	1.1	83	-15	-6	64*
Cc1ccc(C)c2sc(NC(=O)c3ccc(N4CCCCC4)c([N+](=O)[O-])c3)nc12	37	1	40	-4	0	81*
Cc1ccc(C2Oc3ccccc3C3=C2C(c2cccs2)n2ncnc2N3)cc1 (stereo unspecified)	26	1	23	2	0	51*
CC(C)C(NC(=O)C12CC3CC(CC(C3)C1)C2)C(=O)N/N=C/C1=C(N2CCOCC2)C(=C\c2ccc([N+](=O)[O-])cc2)/CC1 (stereo unspecified)	90	0.8	84	11	22	97*
O=C(N/N=C\C=C\c1ccc2c(c1)OCO2)c1cccnc1	60	1.1	66	-10	-6	3
Oc1cc2c(cc1C(c1ccc(Br)cc1)N1CCCC1)OCO2 (stereo unspecified)	·	1	·	4	0	73*
Cc1n[nH]c(C)c1N1C(=O)c2cccc3cc(Br)cc(c23)C1=O	96	1.1	84	-10	-7	22
Clc1ccc(OCCCn2cncn2)cc1Cl	97	1	99	-8	-4	100*
Cc1cccc(NCc2ccccc2O)n1	101	1	94	-2	2	22
CCC(C)NC(=O)Nc1ccc(F)c(Cl)c1 (stereo unspecified)	·	1	·	-3	4	96*
CCOC(=O)c1cnc2ccc(OC)cc2c1NCCc1ccc(OC)c(OC)c1	53	1	62	-21	-1	64*
O=c1c(Cl)c(Cl)cnn1Cc1nnc(-c2ccccc2Br)o1	·	1	·	-9	-2	99*
O=C(C1CC1)N1CCC(C(O)(c2ccccc2)c2ccccc2)CC1	94	1	105	-2	1	95*
CCCc1nn2c(N)c(/C=C3\C=Nc4ccccc43)c(=O)nc2s1	89	1	95	58*	5	5
SMILES	HCT116 bCat-KO	TNAP act hiacc	PTEN del growth	TNAP inh noacc	TNAP inh hi DEA	Lmaj promast
COc1cc(/C=N/NC(=O)c2ccccc2)ccc1O	·	1	·	-9	-2	-2
CC1=CC(C)(C)N2C(=O)C3(C(C#N)=C(N)Oc4cc(O)ccc43)c3c(C)c(C)cc1c32 (stereo unspecified)	62	1	47	5	-3	54*
O=C(N1CCN(c2ccc(F)cc2)CC1)C1(c2cccs2)CCOCC1	93	1	84	-24	0	-5
CCc1cc2cc3c(cc2nc1SCC(=O)N1CCN(C(=O)c2ccco2)CC1)OCO3	98	1	96	-6	0	84*
Cc1ccccc1C(=O)NC(=S)Nc1ccc(S(=O)(=O)N(C)c2ccccc2)cc1	89	1	81	2	2	100*
O=C(NCCc1c[nH]c2ccccc12)C(=O)NCC1OCCCN1S(=O)(=O)c1cccs1 (stereo unspecified)	·	1	·	-10	-4	27
CCOC(=O)Nc1sc(C)c(C)c1C(N)=O	96	1	97	-14	0	-2
CCOC(=O)C/C(N)=N/NC(=O)c1ccc(Cl)cc1Cl	·	1	·	2	-2	2
O=C(Cc1ccc(Cl)cc1)Nc1ccc2c(c1)C(=O)NC2=O	·	1.1	·	-4	-6	-4
COc1ccc(Cl)cc1/C=C(\C#N)C(N)=O	·	1.1	·	-8	-7	20
CCOc1ccc2nc(CN3CCN(Cc4ccsc4)C(CCO)C3)ccc2c1 (stereo unspecified)	·	1	·	-8	-1	21
CC(/C=C/c1ccccc1)=N/NC(=O)c1cc([N+](=O)[O-])cc([N+](=O)[O-])c1	9	1	5	-12	0	83*
O=C(Nc1ccncc1)c1cccs1	105	1	98	-11	-5	59*
Cc1cc(C)n(CCCN2C(=O)c3cccc4cccc(c34)C2=O)n1	·	1	·	-1	0	6
COc1ccc(/C(C)=N/Nc2ccc(C(=O)O)cc2)cc1OC	96	1	99	-14	4	51*
O=C(Cn1c(=O)oc2cc(S(=O)(=O)N3CCCC3)ccc21)Nc1ccc(C(F)(F)F)cc1	86	1.1	92	-1	-7	52*
CCCS(=O)(=O)c1nc(S(=O)(=O)c2ccc(C)cc2)c(N2CCCC2)s1	102	1	99	-8	-5	1
c1ccc(-n2ncc3c2ncn2cnnc32)cc1	104	0.9	114	76*	9	-1
Cc1cc(C)cc(C(=O)OCC(=O)Nc2cccc(S(=O)(=O)NC3=NCCCCC3)c2)c1	80	1	89	-5	1	52*
COc1ccc(CN2CCNC(=O)C2CC(=O)NCc2cnn(C)c2)cc1OC (stereo unspecified)	·	1.1	·	-4	-8	-2
CCc1ccc(NC2=CC(=O)CC(c3ccco3)C2)cc1 (stereo unspecified)	57	1	61	-8	-2	63*
O=C1C=C(Nc2ccc(Cl)cc2)CC(c2ccccc2)C1 (stereo unspecified)	30	1	24	-10	-2	3
CC(C)n1c(SCC(=O)N2c3ccccc3Sc3ccccc32)nc2c1c(=O)n(C)c(=O)n2C	59	1.1	67	3	-6	60*
C/C(=C/Cc1c(O)cc2oc(C)cc(=O)c2c1O)COC1OC(CO)C(O)C(O)C1O (stereo unspecified)	87	1	97	-8	-3	-3
NC(=O)[C@@H]1CCCN1Cc1nc(-c2cccs2)no1	·	1	·	-4	0	-4
O=C(CNC(=O)c1ccc(S(=O)(=O)N2CCCC2)cc1)N/N=C/c1c(Cl)cccc1Cl	65	1	76	-5	-3	83*
